Bioassay records as filed in PubChem BioAssay.
This is a sample that favours compounds with a hit; in the whole collection about 3.1% have one here.
aDG glyco act: alpha-DG glycosylation activation; Pro5-aDG cells, alpha-DG glycosylation AlphaScreen (IIH6); 0% Pro5, 100% B10-LARGE cell signal; activation, % at 10 µM; 0.22% of 360,000 active;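 active = activation of at least 8% versus controls, or a plate z-score of at least 8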;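 note: Pro5 are CHO cells carrying HIG-tagged alpha-DG that lacks glycosylation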
V-ATPase pH: yeast V-ATPase proton transport regulation by pHLuorin; S. cerevisiae, pHLuorin cytosolic pH fluorescence; response, % at 10 µM; 0.37% of 350,000 active; in the data active = response mostly above about 7.3%, no sharp cut-off; inactive = mostly below about 5.4%; note: actives read high
Lipid droplet: hepatic lipid droplet formation modulation. AML12 mouse hepatocytes, oleate lipid droplets, BODIPY imaging. AID 1656. inhibition, % at 6.5 µM. 0.4% of 240,000 active;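 active = lipid droplet intensity inhibited by at least 50%, with more than 500 cells counted; inconclusive = wells with under 300 cells, treated as cytotoxic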
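Assay system: AML12 mouse liver cells | Compound dosing: One dose, 6.5 µM compound | Read-out basis: Droplet intensity reduction, % inhibition | Measured by: Fluorescence imaging, 20x objective, two fields per well | Schedule: Overnight treatment with compound plus oleate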
MPTP inh: inhibitors of mitochondrial permeability transition pore | isolated mouse mitochondria, Ca2+ swelling absorbance, 30 min | inhibition, % at 10 µM | 1.4% of 360,000 active | AID 602449;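 active = inhibition of 50% or more, scaled per plate between neutral and stimulator controls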
ADAM10 inh: inhibitors of human ADAM10 | recombinant ADAM10, EDANS/DABCYL FRET peptide cleavage, 3 h | inhibition, % at 7 µM | 0.62% of 370,000 active | AID 720582;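 active = inhibition above a per-campaign cutoff equal to the mean of compounds falling between control-based bounds plus 3 SD, cut at about 20% in these data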
ADAM17 inh: inhibitors of human ADAM17; P78536; 0.83% of 370,000 active; recombinant ADAM17, EDANS/DABCYL FRET peptide cleavage; inhibition, % at 6.95 µM;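 active = inhibition above the mean of compounds lying between control limits plus 3 SD, set per campaign, cut at about 8.5% in these data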
Target sequence (P78536 215-824 limits assumed): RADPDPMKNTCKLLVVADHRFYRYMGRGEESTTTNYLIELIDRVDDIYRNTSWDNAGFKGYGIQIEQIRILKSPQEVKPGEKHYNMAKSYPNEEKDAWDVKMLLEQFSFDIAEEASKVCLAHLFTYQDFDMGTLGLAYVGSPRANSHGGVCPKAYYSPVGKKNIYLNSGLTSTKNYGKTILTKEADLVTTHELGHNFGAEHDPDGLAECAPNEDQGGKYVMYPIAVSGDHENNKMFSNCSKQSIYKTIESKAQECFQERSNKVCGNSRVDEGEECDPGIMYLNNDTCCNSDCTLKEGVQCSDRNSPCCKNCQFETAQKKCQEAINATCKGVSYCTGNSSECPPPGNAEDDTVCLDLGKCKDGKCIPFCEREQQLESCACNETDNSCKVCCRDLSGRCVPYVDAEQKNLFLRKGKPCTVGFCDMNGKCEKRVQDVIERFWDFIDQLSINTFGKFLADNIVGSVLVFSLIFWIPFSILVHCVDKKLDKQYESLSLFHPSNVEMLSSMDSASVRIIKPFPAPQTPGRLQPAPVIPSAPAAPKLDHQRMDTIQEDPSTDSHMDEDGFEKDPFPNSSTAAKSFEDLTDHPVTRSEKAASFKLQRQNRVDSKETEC
MPTP counter: Rhodamine 123 counter-screen of mitochondrial pore hits; shares compounds with MPTP inh; isolated mitochondria, membrane potential, Rhodamine 123 fluorescence; inhibition, % at 10 µM; 78% of 5,000 active; in the data active = inhibition above about 22%
MPTP swell DR: dose response confirmation of mitochondrial permeability transition pore inhibitors; shares compounds with MPTP inh; isolated mitochondria swelling, absorbance; IC50, µM; 58% of 780 active; AID 651561; in the data active = IC50 below about 20 µM
MPTP cs DR: active in counter-screen for permeability transition pore inhibitors; AID 651564; isolated mitochondria counterscreen, fluorescence read-out; 49% of 780 active; IC50, µM; shares compounds with MPTP inh; in the data active = IC50 below about 80 µM
Numbers stand for hits; – = inactive; ? = inconclusive; · = no result given.

SMILES | aDG glyco act | V-ATPase pH | Lipid droplet | MPTP inh | ADAM10 inh | ADAM17 inh | MPTP counter | others
CCC[C@H]1[C@@H](NCc2ccccc2)CC[C@@]23CCCN2C(=O)CCC[C@@H]13 | · | · | · | · | – | – | ·
O=C(OC12CCCN(C1)/C(=C/c1ccccc1)C2)C1CCCCC1 (stereo unspecified) | · | · | · | · | – | – | ·
COc1cccc(CCNC(=O)CCc2nc(-c3ccccc3F)no2)c1 | · | · | · | · | – | – | ·
COC(=O)c1ccc(NC(=O)Nc2ccc(OC)cc2)cc1 | – | – | – | – | – | – | ·
CC(=O)Oc1cc(C)c(Cl)c2c(OC(C)=O)cc(C(C)=O)c(O)c12 | · | · | · | · | – | – | ·
Cc1ccc2c(c1)N(CCCC(=O)NCc1ccc(F)cc1)C(=O)CO2 | · | · | · | · | – | – | ·
O=[N+]([O-])c1ccc(NN=Cc2cc(Br)ccc2O)nc1 | – | – | · | 75 | – | – | 59
Cc1ccc(Cl)cc1-c1cc(C(=O)Nc2ccc(F)cc2)[nH]n1 | – | · | · | 64 | – | – | 96
O=C(Nc1ccc([N+](=O)[O-])cc1)Nc1ccon1 | – | – | ? | 58 | – | – | 99
O=C(COc1cccc(F)c1)NNC(=O)c1cccc(-n2cccc2)c1 | – | – | · | – | – | – | ·
O=S1(=O)c2ccc(N3CCN(Cc4ccccc4F)CC3)cc2Oc2ccccc2CN1Cc1cn(Cc2ccc(F)cc2)nn1 | · | · | · | · | – | – | ·
COc1cc(C(=O)NCc2ccccc2)ccc1OC(F)F | – | – | – | – | – | – | ·
Cc1ccc(NC(=O)C(=O)NCc2ccc(/C=C(/C#N)C(=O)NCc3cccnc3)o2)cc1C | – | – | – | 60 | – | – | 76
CCC[C@H]1[C@@H](OC(=O)NCc2cccnc2)CC[C@@]23CCCN2C(=O)CCC[C@@H]13 | · | · | · | · | – | – | ·
Nc1[nH]c(C(=O)c2ccccc2)c(-c2cccnc2)c1C(=O)NCCc1c[nH]c2ccccc12 | · | · | · | · | – | – | ·
COCc1c(C#N)c(NCc2cc(OC)c(OC)c(OC)c2)nc(C)c1[N+](=O)[O-] | – | – | – | 75 | – | – | 34
Cc1ccc(Cl)cc1-c1cc(C(=O)NCc2ccc(C(F)(F)F)cc2)[nH]n1 | – | · | · | 52 | – | – | 96
CN(C)CCCN1c2ccccc2Sc2ccccc21 | – | – | – | · | – | – | ·
CC1CCCN(C(=S)SCC(=O)c2cc(Br)cc(Br)c2O)C1 (stereo unspecified) | – | – | – | 59.0 | – | – | 31.9
COc1ccc(S(=O)(=O)O/N=C2\CCSc3ccc(C)cc32)cc1 | – | – | – | 59 | – | – | 37
CCCCOC(=O)c1[nH]c2c(c1C)C(=O)CC(c1cc(OC)c(OC)c(OC)c1)C2 (stereo unspecified) | – | – | – | 70 | – | – | 90
COc1ccc(OC)c(NC(=O)COC(=O)Cc2ccc(Br)cc2)c1 | – | – | – | – | – | – | ·
COc1ccc2oc(C(=O)N(C)CCOc3ccc(Cl)cc3)c(C)c2c1 | – | – | – | 122 | – | – | – | MPTP swell DR=–;MPTP cs DR=52
COc1ccc(NC(=O)Nc2ccc(C)cc2OC(F)F)cc1OC | – | – | – | 52 | – | – | 36
S=C(NCCc1ccccn1)Nc1cc(Cl)cc(Cl)c1 | – | – | – | 60 | – | – | 77
SMILES | aDG glyco act | V-ATPase pH | Lipid droplet | MPTP inh | ADAM10 inh | ADAM17 inh | MPTP counter | others
COC(=O)[C@]12C[C@H](CC(=O)NCC34CC5CC(CC(C5)C3)C4)C(=O)N(Cc3ccco3)C1=C[C@H](C(C)C)O[C@@H]2C1CC1 | · | · | · | · | – | – | ·
O=S(=O)(c1cccs1)N1CCN(CC(O)COc2cc(Cl)ccc2Cl)CC1 (stereo unspecified) | – | – | · | 87 | – | – | 91
COC(=O)c1ccc(NC(=O)Nc2ccc(F)c(Cl)c2)cc1 | – | – | – | 91 | – | – | 83
c1ccc(-c2ccc3c(n2)CCCN3Cc2ccccn2)cc1 | · | · | · | · | – | – | ·
C=CCn1c(SCN2C(=O)c3ccccc3C2=O)nc2ccc(Cl)cc2c1=O | – | – | – | 90 | – | – | 90
COc1cc(OC)cc(C(=O)NC(=S)NNC(=O)[C@H]2C[C@@H]2c2ccccc2)c1 | – | – | – | 82 | – | – | –
O=C(NCCCN1CCOCC1)c1ccc(S(=O)(=O)Nc2ccccc2)cc1 | – | – | · | – | – | – | ·
O=C(NCc1csc(-c2cccs2)n1)Nc1ccc(C(F)(F)F)cc1 | – | – | – | 66.1 | – | – | 76.6
N#C/C(=C\c1ccc(Sc2nc3ccccc3[nH]2)o1)c1ccccc1 | – | – | · | 93.3 | – | – | 83.8
N#C/C(=C(/O)CCl)c1nc2c(s1)CCc1ccccc1-2 | – | – | – | 55.2 | – | – | 78.2
COc1ccc(CN(CC(O)COCc2ccccc2)S(=O)(=O)c2ccccc2Br)cc1OC (stereo unspecified) | – | – | · | – | – | – | ·
COc1cccc(CO[C@H]2C=C[C@@H](c3ccccc3)O[C@@H]2COC(C)=O)c1 | · | · | · | · | – | – | ·
CSC1=NSC2=NC(=O)/C(=C/c3coc4ccc(O)cc4c3=O)C(=N)N12 | – | – | – | – | – | – | ·
COc1ccc2oc(=O)c(C(=O)Nc3ccccc3O)cc2c1 | – | – | – | – | – | – | ·
COc1cccc(/C=C2\CC3(OC(=O)C(C)(C)C)CCCN2C3)c1 (stereo unspecified) | · | · | · | · | – | – | ·
CCc1nnc(NC(=O)Nc2ccc(OC)cc2)s1 | – | – | – | – | – | – | ·
CCOC(=O)N1CCN(C(=O)C[C@H]2C[C@@]3(C(=O)OC)C(=C[C@H](C(C)(C)C)O[C@@H]3C)N(Cc3cccc4ccccc34)C2=O)CC1 | · | · | · | · | – | – | ·
CC(=O)C1=CCC(c2ccc(C)cc2)N(S(=O)(=O)c2ccc(C)cc2)C1 (stereo unspecified) | – | · | · | – | – | – | ·
N#C/C(=C(/O)c1ccc([N+](=O)[O-])s1)c1nc2ccccc2[nH]1 | – | – | – | 85.4 | – | – | 80.9
Cc1ccccc1CN[C@@H]1CC[C@@]23CCCN2C(=O)CCC[C@H]3C1 | · | · | · | · | – | – | ·
COc1ccc(CNCCNC(=O)c2nonc2N)cc1OC | – | – | – | – | – | – | ·
CCCCCOc1ccc(CSCCNC(=S)Nc2ccccc2)cc1 | – | – | – | – | – | – | ·
Cc1[nH]n(-c2ccccc2)c(=O)c1C(c1cccc([N+](=O)[O-])c1O)c1c(C)[nH]n(-c2ccccc2)c1=O | – | – | – | 103 | – | – | 65
CC1=NN(C(=O)c2ccc(Br)cc2)C(O)(C(F)(F)OC(F)(F)F)C1 (stereo unspecified) | – | – | · | 68 | – | – | 78
Cn1nc(-c2ccc(Cl)cc2)c2cc(C(=O)NCCCN3CCOCC3)sc21 | – | – | · | 73.7 | · | · | –
CCOC(=O)c1ccc(NC(=S)Nc2ccc3[nH]c(=O)[nH]c3c2)cc1 | – | – | – | 74 | – | – | 59
CC(C)(C)N1Cc2nnn(Cc3ccccc3)c2-c2cc(N3CCCCC3)ccc2S1(=O)=O | · | · | · | · | – | – | ·
O=C(NNC(=S)Nc1ccc(Cl)cc1)c1ccccc1OC(F)F | – | – | – | 73 | – | – | 86
